{"source": "ChEMBL document CHEMBL1151472", "about": "“In vitro interactions between tacrolimus and azoles against Candida albicans determined by different methods” (2008)", "assay_type_in_all_cases": "functional", "key": {"[1]": {"tested_on": "Candida albicans", "assay": "Antimicrobial activity against azole-resistant Candida albicans isolate CA10 assessed as growth at 8 ug/ml cotreated with 0.031 ug/ml calcineurin signaling inhibitor tacrolimus after 48 hrs by microdilution checkerboard technique relative to control", "set-up": "scale not given: the % may be the effect or the level left", "how_it_was_run": "(§1)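 Checkerboard microdilution in RPMI 1640 (pH 7.0, 2% dextrose, 0.165 M MOPS). Azole dilutions run along columns and FK506 along rows, at 4× final concentration. Final inoculum 2.5 × 10^3 CFU/ml from Sabouraud-subcultured cells. Incubated 35°C for 48 h; OD read at 492 nm. Background from microorganism-free plates subtracted. Growth % = well OD / drug-free well OD. Triplicate on different days, values averaged.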"}, "[2]": {"tested_on": "Candida albicans", "assay": "Antimicrobial activity against azole-resistant Candida albicans isolate CA10 assessed as growth at 1 ug/ml cotreated with 0.063 ug/ml calcineurin signaling inhibitor Tacrolimus after 48 hrs by microdilution checkboard technique relative to control", "set-up": "scale not given: the % may be the effect or the level left", "how_it_was_run": "(§2)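 Checkerboard microdilution in MOPS-buffered RPMI 1640 (pH 7.0, 2% dextrose). Final ranges: azole 0.125–128 μg/ml (FLC) or 0.008–8 μg/ml (ITR, VRC), tacrolimus 0.002–0.125 μg/ml; solvent 1% in single-drug wells. Inoculum 2.5 × 10^3 CFU/ml, 35°C, 48 h. Growth % = background-subtracted OD492 of each well / drug-free well. Triplicate on different days.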"}, "[3]": {"tested_on": "Candida albicans", "assay": "Antimicrobial activity against azole-resistant Candida albicans isolate CA10 assessed as growth at 8 ug/ml cotreated with 0.063 ug/ml calcineurin signaling inhibitor tacrolimus after 48 hrs by microdilution checkerboard technique relative to control", "set-up": "scale not given: the % may be the effect or the level left", "how_it_was_run": "(§3)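 CA10 in RPMI 1640 with 2% dextrose and 0.165 M MOPS, pH 7.0. Checkerboard used twofold dilutions, with azole alone in row H and the drug-free growth control in well H1. Final inoculum was 2.5 × 10^3 CFU/ml, incubated 35°C for 48 h, with OD read at 492 nm. Growth % = background-subtracted well OD / drug-free well OD. Run in triplicate on different days.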"}, "[4]": {"tested_on": "Candida albicans", "assay": "Antimicrobial activity against azole-resistant Candida albicans isolate CA10 assessed as growth at 64 ug/ml cotreated with 0.063 ug/ml calcineurin signaling inhibitor Tacrolimus after 48 hrs by microdilution checkboard technique relative to control", "set-up": "scale not given: the % may be the effect or the level left", "how_it_was_run": "as §3"}, "[5]": {"tested_on": "Candida albicans", "assay": "Antimicrobial activity against azole-resistant Candida albicans isolate CA10 assessed as growth at 0.25 ug/ml cotreated with 0.016 ug/ml calcineurin signaling inhibitor Tacrolimus after 48 hrs by microdilution checkboard technique relative to control", "set-up": "scale not given: the % may be the effect or the level left", "how_it_was_run": "as §1"}, "[6]": {"tested_on": "Candida albicans", "assay": "Antimicrobial activity against azole-resistant Candida albicans isolate CA10 assessed as growth at 16 ug/ml co-treated with 0.016 ug/ml calcineurin signaling inhibitor tacrolimus after 48 hrs by microdilution checkboard technique relative to control", "set-up": "scale not given: the % may be the effect or the level left", "how_it_was_run": "as §2"}, "[7]": {"tested_on": "Candida albicans", "assay": "Antimicrobial activity against azole-resistant Candida albicans isolate CA10 assessed as growth at 0.125 ug/ml cotreated with 0.002 ug/ml calcineurin signaling inhibitor Tacrolimus after 48 hrs by microdilution checkboard technique relative to control", "set-up": "scale not given: the % may be the effect or the level left", "how_it_was_run": "as §2"}, "[8]": {"tested_on": "Candida albicans", "assay": "Antimicrobial activity against azole-resistant Candida albicans isolate CA10 assessed as growth at 2 ug/ml cotreated with 0.008 ug/ml calcineurin signaling inhibitor Tacrolimus after 48 hrs by microdilution checkboard technique relative to control", "set-up": "scale not given: the % may be the effect or the level left", "how_it_was_run": "as §2"}, "[9]": {"tested_on": "Candida albicans", "assay": "Antimicrobial activity against azole-resistant Candida albicans isolate CA10 assessed as growth at 16 ug/ml cotreated with 0.008 ug/ml calcineurin signaling inhibitor tacrolimus after 48 hrs by microdilution checkerboard technique relative to control", "set-up": "scale not given: the % may be the effect or the level left", "how_it_was_run": "as §2"}, "[10]": {"tested_on": "Candida albicans", "assay": "Antimicrobial activity against azole-resistant Candida albicans isolate CA10 assessed as growth at 64 ug/ml co-treated with 0.008 ug/ml calcineurin signaling inhibitor tacrolimus after 48 hrs by microdilution checkboard technique relative to control", "set-up": "scale not given: the % may be the effect or the level left", "how_it_was_run": "as §3"}, "[11]": {"tested_on": "Candida albicans", "assay": "Antimicrobial activity against azole-resistant Candida albicans isolate CA10 assessed as growth at 128 ug/ml cotreated with 0.008 ug/ml calcineurin signaling inhibitor Tacrolimus after 48 hrs by microdilution checkboard technique relative to control", "set-up": "scale not given: the % may be the effect or the level left", "how_it_was_run": "as §2"}, "[12]": {"tested_on": "Candida albicans", "assay": "Antimicrobial activity against azole-resistant Candida albicans isolate CA10 assessed as growth at 2 ug/ml cotreated with 0.004 ug/ml calcineurin signaling inhibitor tacrolimus after 48 hrs by microdilution checkerboard technique relative to control", "set-up": "scale not given: the % may be the effect or the level left", "how_it_was_run": "as §2"}, "[13]": {"tested_on": "Candida albicans", "assay": "Antimicrobial activity against azole-resistant Candida albicans isolate CA10 assessed as growth at 64 ug/ml after 48 hrs by microdilution checkerboard technique relative to control", "how_it_was_run": "as §3"}, "[14]": {"tested_on": "Candida albicans", "assay": "Antimicrobial activity against azole-susceptible Candida albicans isolate CA5 after 48 hrs by broth microdilution method", "conditions": "isolate CA5, 48 h", "how_it_was_run": "(§4)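 CLSI M27-A2 broth microdilution was run in RPMI 1640 (pH 7.0, 2% dextrose, 0.165 M MOPS). Inoculum was 2.5 × 10^3 CFU/ml, incubated 35°C for 48 h without shaking. Plates were read visually (0–5 scale) and at OD 492 nm. MIC80 = lowest concentration giving an 80% absorbance decrease vs drug-free control. Triplicate.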"}, "[15]": {"tested_on": "Candida albicans", "assay": "Antimicrobial activity against azole-susceptible Candida albicans isolate CA8 after 48 hrs by broth microdilution method", "conditions": "isolate CA8, 48 h", "how_it_was_run": "as §4"}, "[16]": {"tested_on": "Candida albicans", "assay": "Antimicrobial activity against azole-susceptible Candida albicans isolate CA14 after 48 hrs by broth microdilution method", "conditions": "isolate CA14, 48 h", "how_it_was_run": "as §4"}, "[17]": {"tested_on": "Candida albicans", "assay": "Antimicrobial activity against azole-susceptible Candida albicans isolate CA129 co-treated with calcineurin signaling inhibitor tacrolimus after 48 hrs by microdilution checkerboard technique", "conditions": "isolate CA129, 48 h", "how_it_was_run": "(§5)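 Checkerboard microdilution in MOPS-buffered RPMI 1640 (pH 7.0, 2% dextrose) with 2.5 × 10^3 CFU/ml for 48 h at 35°C. Final FK506 was 0.002–0.125 μg/ml. Azole finals were FLC 0.125–128 μg/ml, and ITR and VRC 0.008–8 μg/ml. MIC80 is an 80% OD492 decrease vs drug-free control. Interaction was scored by FICI (synergy ≤0.5, antagonism >4) and by ΔE from triplicates.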"}, "[18]": {"tested_on": "Candida albicans", "assay": "Antimicrobial activity against azole-resistant Candida albicans isolate CA137 cotreated with calcineurin signaling inhibitor Tacrolimus after 48 hrs by microdilution checkerboard technique", "conditions": "isolate CA137, 48 h", "how_it_was_run": "as §5"}, "[19]": {"tested_on": "Candida albicans", "assay": "Antimicrobial activity against azole-resistant Candida albicans isolate CA10 assessed as growth at 0.5 ug/ml co-treated with 0.125 ug/ml calcineurin signaling inhibitor tacrolimus after 48 hrs by microdilution checkboard technique relative to control", "set-up": "scale not given: the % may be the effect or the level left", "how_it_was_run": "as §2"}, "[20]": {"tested_on": "Candida albicans", "assay": "Antimicrobial activity against azole-resistant Candida albicans isolate CA10 assessed as growth at 1 ug/ml co-treated with 0.125 ug/ml calcineurin signaling inhibitor tacrolimus after 48 hrs by microdilution checkboard technique relative to control", "set-up": "scale not given: the % may be the effect or the level left", "how_it_was_run": "as §2"}, "[21]": {"tested_on": "Candida albicans", "assay": "Antimicrobial activity against azole-resistant Candida albicans isolate CA10 assessed as growth at 32 ug/ml co-treated with 0.125 ug/ml calcineurin signaling inhibitor tacrolimus after 48 hrs by microdilution checkboard technique relative to control", "set-up": "scale not given: the % may be the effect or the level left", "how_it_was_run": "as §3"}, "[22]": {"tested_on": "Candida albicans", "assay": "Antimicrobial activity against azole-resistant Candida albicans isolate CA10 assessed as growth at 64 ug/ml co-treated with 0.125 ug/ml calcineurin signaling inhibitor tacrolimus after 48 hrs by microdilution checkboard technique relative to control", "set-up": "scale not given: the % may be the effect or the level left", "how_it_was_run": "as §3"}, "[23]": {"tested_on": "Candida albicans", "assay": "Antimicrobial activity against azole-resistant Candida albicans isolate CA10 assessed as growth at 128 ug/ml cotreated with 0.125 ug/ml calcineurin signaling inhibitor Tacrolimus after 48 hrs by microdilution checkboard technique relative to control", "set-up": "scale not given: the % may be the effect or the level left", "how_it_was_run": "as §2"}}}
{"smiles": "OC(Cn1cncn1)(Cn1cncn1)c1ccc(F)cc1F", "note": "[FLUCONAZOLE]", "values": [{"measurement": "Activity", "setting": "[1]", "value": 18, "unit": "%"}, {"measurement": "Activity", "setting": "[2]", "value": 18, "unit": "%"}, {"measurement": "Activity", "setting": "[3]", "value": 12, "unit": "%"}, {"measurement": "Activity", "setting": "[4]", "value": 0, "unit": "%"}, {"measurement": "Activity", "setting": "[5]", "value": 23, "unit": "%"}, {"measurement": "Activity", "setting": "[6]", "value": 19, "unit": "%"}, {"measurement": "Activity", "setting": "[7]", "value": 76, "unit": "%"}, {"measurement": "Activity", "setting": "[8]", "value": 22, "unit": "%"}, {"measurement": "Activity", "setting": "[9]", "value": 24, "unit": "%"}, {"measurement": "Activity", "setting": "[10]", "value": 21, "unit": "%"}, {"measurement": "Activity", "setting": "[11]", "value": 39, "unit": "%"}, {"measurement": "Activity", "setting": "[12]", "value": 32, "unit": "%"}, {"measurement": "Activity", "setting": "[13]", "value": 48, "unit": "%"}, {"measurement": "MIC", "setting": "[14]", "value": 0.25, "unit": "µg/mL"}, {"measurement": "MIC", "setting": "[15]", "value": 0.25, "unit": "µg/mL"}, {"measurement": "MIC", "setting": "[16]", "value": 0.5, "unit": "µg/mL"}, {"measurement": "MIC", "setting": "[17]", "value": 0.25, "unit": "µg/mL"}, {"measurement": "MIC", "setting": "[18]", "value": 0.5, "unit": "µg/mL"}, {"measurement": "Activity", "setting": "[19]", "value": 6, "unit": "%"}, {"measurement": "Activity", "setting": "[20]", "value": 3, "unit": "%"}, {"measurement": "Activity", "setting": "[21]", "value": 0, "unit": "%"}, {"measurement": "Activity", "setting": "[22]", "value": 0, "unit": "%"}, {"measurement": "Activity", "setting": "[23]", "value": 0, "unit": "%"}]}
